# In PMC4902274 (Hypertension, 2014):
# B1: mouse prorenin: unlabeled mouse prorenin (protein, UniProt P06281 22-402, looked up)
# pro-form: LPTRTATFERIPLKKMPSVREILEERGVDMTRLSAEWGVFTKRPSLTNLTSPVVLTNYLNTQYYGEIGIGTPPQTFKVIFDTGSANLWVPSTKCSRLYLACGIHSLYESSDSSSYMENGSDFTIHYGSGRVKGFLSQDSVTVGGITVTQTFGEVTELPLIPFMLAKFDGVLGMGFPAQAVGGVTPVFDHILSQGVLKEEVFSVYYNRGSHLLGGEVVLGGSDPQHYQGNFHYVSISKTDSWQITMKGVSVGSSTLLCEEGCAVVVDTGSSFISAPTSSLKLIMQALGAKEKRIEEYVVNCSQVPTLPDISFDLGGRAYTLSSTDYVLQYPNRRDKLCTLALHAMDIPPPTGPVWVLGATFIRKFYTEFDRHNNRIGFALAR
# modifications: pro-form
# B2: human prorenin: unlabeled human prorenin (protein, UniProt P00797 24-406, looked up)
# pro-form: LPTDTTTFKRIFLKRMPSIRESLKERGVDMARLGPEWSQPMKRLTLGNTTSSVILTNYMDTQYYGEIGIGTPPQTFKVVFDTGSSNVWVPSSKCSRLYTACVYHKLFDASDSSSYKHNGTELTLRYSTGTVSGFLSQDIITVGGITVTQMFGEVTEMPALPFMLAEFDGVVGMGFIEQAIGRVTPIFDNIISQGVLKEDVFSFYYNRDSENSQSLGGQIVLGGSDPQHYEGNFHYINLIKTGVWQIQMKGVSVGSSTLLCEDGCLALVDTGASYISGSTSSIEKLMEALGAKKRLFDYVVKCNEGPTLPDISFHLGGKEYTLTSADYVFQESYSSKKLCTLAIHAMDIPPPTGPTWALGATFIRKFYTEFDRRNNRIGFALAR
# modifications: pro-form
# B3: prorenin: prorenin; species not stated at the place (protein, UniProt P00797 24-406, looked up)
# pro-form: B2 pro-form
# modifications: pro-form
# Tests used:
# SH-SY5Y cells = test: Intracellular calcium / calcium influx in SH-SY5Y cells; assay type: cell-based, human; conditions: for inhibition of prorenin-induced calcium influx: 1 μmol/L inhibitor
# PRR = conditions: cited from earlier work
# hypertensive RA mice [1] = conditions: systemic enalapril; cited from earlier work
# hypertensive RA mice [2] = test: Acute intracerebroventricular infusion, BP in renin-angiotensinogen; assay type: in vivo, mouse; conditions: losartan 3 mmol/L, 10-minute icv infusion, n=4
# Outline: (§1)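 Test compound, scrambled peptide (1 mmol/L, control) or losartan was infused intracerebroventricularly over 10 minutes into hypertensive mice. BP was traced in real time before, during and after the infusion. The read-out was change in mean arterial pressure (ΔMAP).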
# [3] = system: DOCA-salt hypertensive mice; assay type: in vivo, mouse; conditions: losartan 3 mmol/L, 10-minute icv infusion, n=5
# Outline: as §1
# normotensive SHAM mice = test: Acute intracerebroventricular infusion, BP in normotensive SHAM mice; assay type: in vivo, mouse; conditions: icv PRO20 1 mmol/L or losartan 3 mmol/L, n=4
# [4] = system: ERK-1/2 phosphorylation, Neuro-2A cells; test: ERK-1/2 phosphorylation in Neuro-2A cells; assay type: cell-based, mouse
# Outline: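 Neuro-2A cells were kept in serum-free medium overnight, then pretreated with losartan 10 μmol/L for 30 minutes. They were then exposed for 15 minutes to prorenin (4 nmol/L), HRP (1 μmol/L) or test peptide (1 μmol/L). Total and phosphorylated ERK-1/2 were measured by Western blot. PRR knockdown cells were transfected with AAV-PRR-shRNA for 3 days.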
# [5] = system: prorenin-induced hypertension, C57Bl/6J mice; conditions: cited from earlier work
# [6] = system: DOCA-salt hypertension, mice; conditions: icv infusion of losartan; cited from earlier work
# ERK-1/2 = conditions: cited from earlier work
# diabetic nephropathy = conditions: cited from earlier work
# [7] = system: spontaneously hypertensive rats; conditions: cited from earlier work
# [8] = system: diabetic hypertensive rats; conditions: cited from earlier work
# prorenin = conditions: cited from earlier work
# [9] = biological target: (pro)renin receptor (PRR), mouse brain (Mus musculus, UniProt Q9CYN9); test: PRO20-FITC fluorescence binding to mouse brain sections; conditions: PRO20-FITC 5 nmol/L, unlabeled mouse prorenin 1 μmol/L, mouse PVN
# Outline: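 Mouse PVN sections were incubated with FITC-labelled test peptide, 5 nmol/L with or without unlabelled mouse prorenin 1 μmol/L. For a concentration series (1, 2, 5, 10, 20 nmol/L), n=5–6 per concentration. PVN from neuron-specific PRR-knockout mice was also examined. Nuclei were stained with DAPI. Relative fluorescence units were total fluorescence density minus background per image.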
# [10] = system: prorenin-induced hypertension, C57Bl/6J mice; test: Pressor response to acute intracerebroventricular infusion of mouse prorenin; assay type: in vivo; conditions: mouse prorenin 2.4 μmol/L + scrambled peptide 100 μmol/L, 3 μL/min for 10 minutes, icv
# [11] = biological target: (pro)renin receptor (PRR), human brain (Homo sapiens, UniProt O75787); test: PRO20-FITC fluorescence binding to human brain sections; conditions: PRO20-FITC 1 nmol/L, unlabeled human prorenin 1 μmol/L, human PVN
# Outline: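 Human PVN sections were incubated with FITC-labelled test peptide, 1 nmol/L with or without unlabelled human prorenin 1 μmol/L. For a concentration series (0.2, 0.5, 1, 2, 5 nmol/L), n=5–6 per concentration. Nuclei were stained with DAPI. Relative fluorescence units were total fluorescence density minus background in each image.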
# [12] = system: plasminogen-activator inhibitor 1 release; conditions: prorenin 4 nmol/L; cited from earlier work
# [13] = human prorenin 4 nmol/L, n=7–11/group
# (pro)renin receptor (PRR), human brain, sequence (O75787 17-350): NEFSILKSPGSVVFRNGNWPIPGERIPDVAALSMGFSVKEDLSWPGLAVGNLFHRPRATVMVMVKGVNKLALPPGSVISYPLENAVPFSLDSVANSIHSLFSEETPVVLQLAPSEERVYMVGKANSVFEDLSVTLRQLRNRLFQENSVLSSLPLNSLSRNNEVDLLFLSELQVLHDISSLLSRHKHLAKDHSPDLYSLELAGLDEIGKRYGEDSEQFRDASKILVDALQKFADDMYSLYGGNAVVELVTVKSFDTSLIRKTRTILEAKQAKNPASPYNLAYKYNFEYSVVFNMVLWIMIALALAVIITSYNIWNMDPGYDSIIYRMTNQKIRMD
# (pro)renin receptor (PRR), mouse brain, sequence (Q9CYN9 18-350): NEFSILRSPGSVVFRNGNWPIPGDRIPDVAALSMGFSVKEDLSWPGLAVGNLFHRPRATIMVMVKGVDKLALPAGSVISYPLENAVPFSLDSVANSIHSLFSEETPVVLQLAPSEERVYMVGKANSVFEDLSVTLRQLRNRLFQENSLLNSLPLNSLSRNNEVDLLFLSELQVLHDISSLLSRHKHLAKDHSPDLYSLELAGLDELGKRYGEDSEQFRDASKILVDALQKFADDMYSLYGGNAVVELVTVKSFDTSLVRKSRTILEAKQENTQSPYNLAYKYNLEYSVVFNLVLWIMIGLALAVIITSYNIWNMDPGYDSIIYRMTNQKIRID
molecule,measurement,setting,value
Nc1ncnc2c1ncn2[C@@H]1O[C@H](COP(=O)(O)OP(=O)(O)OP(=O)(O)O)[C@@H](O)[C@H]1O [ATP],intracellular calcium in SH-SY5Y cells,"SH-SY5Y cells; ATP 1 μmol/L, Fluo-4-AM, n=7–11/group",increased intracellular calcium
COCCCOc1cc(C[C@@H](C[C@H](N)[C@@H](O)C[C@H](C(=O)NCC(C)(C)C(N)=O)C(C)C)C(C)C)ccc1OC [aliskiren],effect on renin or prorenin binding to the PRR,PRR,does not alter renin or prorenin binding to the PRR
C[C@H](CS)C(=O)N1CCC[C@H]1C(=O)O [captopril],inhibition of prorenin-induced calcium influx,SH-SY5Y cells; [13],completely blocked
CCOC(=O)[C@H](CCc1ccccc1)N[C@@H](C)C(=O)N1CCC[C@H]1C(=O)O [enalapril],"effect on BP in RA mice, systemic",hypertensive RA mice [1],did not normalize BP
CCCCc1nc(Cl)c(CO)n1Cc1ccc(-c2ccccc2-c2nn[nH]n2)cc1 [losartan],inhibition of prorenin-induced calcium influx,SH-SY5Y cells; [13],completely blocked
same,inhibition of Ang II-induced intracellular calcium increase,"SH-SY5Y cells; losartan 1 μmol/L vs Ang II 10 nmol/L, n=7–11/group",blocked
same,effect on mean arterial BP (MAP),hypertensive RA mice [2],reduced mean arterial BP
same,effect on mean arterial BP (MAP),[3],reduced mean arterial BP
same,effect on MAP in normotensive mice,normotensive SHAM mice,did not alter MAP
same,inhibition of prorenin-induced ERK-1/2 phosphorylation,"[4]; losartan, prorenin",partially blocked
same,effect on prorenin-induced hypertension,[5]; icv infusion of losartan,abolishes prorenin-induced hypertension
same,effect on development of DOCA-salt hypertension,[6],totally prevents the development of DOCA-salt hypertension
Ang II: major bioactive peptide of the RAS,intracellular calcium in SH-SY5Y cells,"SH-SY5Y cells; Ang II 10 nmol/L, Fluo-4-AM, n=7–11/group",increased intracellular calcium levels
RILLKKMPSV [HRP],"phosphorylated ERK-1/2 levels, peptide alone","[4]; PRO20 or HRP alone, 1 μmol/L, 15 minutes, losartan 10 μmol/L",unaffected
same,inhibition of binding of prorenin to the PRR,PRR,no direct inhibitory effect on the binding of prorenin to the PRR
same,ERK-1/2 phosphorylation in the retina,ERK-1/2,increases phosphorylation of extracellular signal–regulated protein kinase 1 and 2
same,effect on diabetic nephropathy in rats,diabetic nephropathy; development,prevent the development of diabetic nephropathy in rats without affecting hyperglycemia
same,effect on established diabetic nephropathy in rats,diabetic nephropathy; established,induce regression of established diabetic nephropathy
same,effect on cardiac fibrosis,[7],attenuates the development of cardiac fibrosis
same,effect on beneficial effects of aliskiren on vascular dysfunction,[8],counteracts the beneficial effects of aliskiren
same,conformational change and nonproteolytic activation of prorenin on binding to PRR,prorenin,inhibits the conformational change and nonproteolytic activation of prorenin
B1,inhibition of PRO20-FITC binding by unlabeled prorenin,[9],completely blocked
same,BP during intracerebroventricular infusion of prorenin,[10],induced a rapid increase in BP
same,BP in conscious wild-type mice,"[5]; icv mouse prorenin 2.4 μmol/L, conscious wild-type C57Bl/6J mice",increases BP
B2,inhibition of PRO20-FITC binding by unlabeled prorenin,[11],eliminated PRO20-FITC binding
same,intracellular calcium in SH-SY5Y cells,SH-SY5Y cells; [13],increased neuronal intracellular calcium
same,calcium influx induced relative to Ang II,"SH-SY5Y cells; human prorenin vs Ang II, SH-SY5Y cells",to a degree similar to that of Ang II
B3,ERK-1/2 phosphorylation,"[4]; prorenin alone, serum-free medium",markedly increased ERK-1/2 phosphorylation
same,Ang II-dependent plasminogen-activator inhibitor 1 release,[12],increased Ang II–dependent plasminogen-activator inhibitor 1 release
